Assay results reported in ChEMBL document CHEMBL5303300, “EUbOPEN Chemogenomics Library - Multiplex” (2023).
Where “and” joins values, the source holds several entries; their conditions need not be identical. Identical values can stand only once.

Key:
Type in all cases: toxicity, cell-based
[1] = tested on: U2OS; test: Multiplex assay against U2OS; conditions: human, number of replicates 2
How it was run: (§1)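 Cells stained live at seeding with Hoechst33342, BioTracker Green Microtubule Cytoskeleton Dye, MitoTracker Red and Annexin V Alexa Fluor 680 were imaged on a CQ1 microscope at 37°C and 5% CO2 after compound addition. Their classification by CellPathfinder machine-learning gating ran from Hoechst high-intensity objects versus normal cells, to healthy, pyknosed or fragmented nuclei among normal cells, to mitotic or apoptotic among pyknosed cells. Tubulin, mitochondrial-mass and membrane-permeability phenotypes are per cents of healthy-nucleus cells.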

[2] = tested on: Fibroblast; test: Multiplex assay against human fibroblast; conditions: number of replicates 2; how it was run: as §1
[3] = tested on: HEK-293T; test: Multiplex assay against HEK293T; conditions: human, number of replicates 2; how it was run: as §1
[4] = 12 h, 1 µM, compound concentration 1 uM
[5] = 12 h, 10 µM, compound concentration 10 uM
[6] = 24 h, 1 µM, compound concentration 1 uM
[7] = 24 h, 10 µM, compound concentration 10 uM
[8] = 48 h, 1 µM, compound concentration 1 uM
[9] = 48 h, 10 µM, compound concentration 10 uM

COc1cc(OC)cc(C(=O)NNC(=O)Nc2cccc3ccccc23)c1
Population Apoptotic (%) [1, 4]: 66% and 60%
Population Healthy Nuclei (%) [1, 4]: 65% and 85%
Population Hoechst High Intensity Objects (%) [1, 4]: 0%
Population Membrane Permeable-Phenotype (%) [1, 4]: 7% and 3%
Population Mitochondria Different-Phenotype (%) [1, 4]: 0%
Population Mitotic Cells (%) [1, 4]: 33% and 39%
Population Normal (%) [1, 4]: 100%
Population Pyknosed Nuclei (%) [1, 4]: 15% and 11%
Population Tubulin-Different-Phenotype (%) [1, 4]: 53% and 88%
Population Healthy Nuclei (%) [1, 5]: 80% and 64%
Population Hoechst High Intensity Objects (%) [1, 5]: 0%
Population Membrane Permeable-Phenotype (%) [1, 5]: 0% and 5%
Population Mitochondria Different-Phenotype (%) [1, 5]: 0%
Population Mitotic Cells (%) [1, 5]: 57% and 90%
Population Normal (%) [1, 5]: 100%
Population Pyknosed Nuclei (%) [1, 5]: 15% and 19%
Population Tubulin-Different-Phenotype (%) [1, 5]: 71% and 38%
Population Apoptotic (%) [1, 6]: 51% and 100%
Population Fragmented Nuclei (%) [1, 6]: 4% and 12%
Population Healthy Nuclei (%) [1, 6]: 83% and 79%
Population Hoechst High Intensity Objects (%) [1, 6]: 0%
Population Membrane Permeable-Phenotype (%) [1, 6]: 2% and 0%
Population Mitochondria Different-Phenotype (%) [1, 6]: 0%
Population Normal (%) [1, 6]: 99% and 100%
Population Pyknosed Nuclei (%) [1, 6]: 11% and 8%
Population Tubulin-Different-Phenotype (%) [1, 6]: 89% and 36%
Population Apoptotic (%) [1, 7]: 34% and 30%
Population Fragmented Nuclei (%) [1, 7]: 5% and 6%
Population Healthy Nuclei (%) [1, 7]: 83% and 73%
Population Hoechst High Intensity Objects (%) [1, 7]: 0%
Population Membrane Permeable-Phenotype (%) [1, 7]: 0% and 4%
Population Mitochondria Different-Phenotype (%) [1, 7]: 0% and 4%
Population Mitotic Cells (%) [1, 7]: 65% and 69%
Population Normal (%) [1, 7]: 100%
Population Pyknosed Nuclei (%) [1, 7]: 11% and 20%
Population Tubulin-Different-Phenotype (%) [1, 7]: 81% and 50%
Population Apoptotic (%) [1, 8]: 64% and 50%
Population Fragmented Nuclei (%) [1, 8]: 3% and 6%
Population Healthy Nuclei (%) [1, 8]: 88% and 85%
Population Hoechst High Intensity Objects (%) [1, 8]: 0%
Population Membrane Permeable-Phenotype (%) [1, 8]: 0% and 4%
Population Mitochondria Different-Phenotype (%) [1, 8]: 0% and 4%
Population Mitotic Cells (%) [1, 8]: 35% and 50%
Population Normal (%) [1, 8]: 100%
Population Pyknosed Nuclei (%) [1, 8]: 7% and 8%
Population Tubulin-Different-Phenotype (%) [1, 8]: 92% and 47%
Population Apoptotic (%) [1, 9]: 60% and 63%
Population Fragmented Nuclei (%) [1, 9]: 5% and 2%
Population Healthy Nuclei (%) [1, 9]: 68% and 90%
Population Hoechst High Intensity Objects (%) [1, 9]: 2% and 0%
Population Membrane Permeable-Phenotype (%) [1, 9]: 3% and 1%
Population Mitochondria Different-Phenotype (%) [1, 9]: 4% and 0%
Population Mitotic Cells (%) [1, 9]: 39% and 36%
Population Normal (%) [1, 9]: 97% and 100%
Population Tubulin-Different-Phenotype (%) [1, 9]: 52% and 84%
Population Apoptotic (%) [2, 4]: 32% and 47%
Population Fragmented Nuclei (%) [2, 4]: 6% and 18%
Population Healthy Nuclei (%) [2, 4]: 77% and 72%
Population Hoechst High Intensity Objects (%) [2, 4]: 0%
Population Membrane Permeable-Phenotype (%) [2, 4]: 3%
Population Mitochondria Different-Phenotype (%) [2, 4]: 0% and 1%
Population Mitotic Cells (%) [2, 4]: 67% and 52%
Population Normal (%) [2, 4]: 100%
Population Pyknosed Nuclei (%) [2, 4]: 15% and 8%
Population Tubulin-Different-Phenotype (%) [2, 4]: 10% and 5%
Total Cell Count [2, 4]: 196 and 216
Population Apoptotic (%) [2, 5]: 34% and 37%
Population Fragmented Nuclei (%) [2, 5]: 9% and 7%
Population Healthy Nuclei (%) [2, 5]: 70% and 85%
Population Hoechst High Intensity Objects (%) [2, 5]: 0%
Population Membrane Permeable-Phenotype (%) [2, 5]: 3% and 2%
Population Mitochondria Different-Phenotype (%) [2, 5]: 1% and 0%
Population Mitotic Cells (%) [2, 5]: 65% and 62%
Population Normal (%) [2, 5]: 100%
Population Pyknosed Nuclei (%) [2, 5]: 20% and 7%
Population Tubulin-Different-Phenotype (%) [2, 5]: 12% and 6%
Total Cell Count [2, 5]: 159 and 228
Population Apoptotic (%) [2, 6]: 41% and 50%
Population Healthy Nuclei (%) [2, 6]: 87% and 76%
Population Hoechst High Intensity Objects (%) [2, 6]: 0%
Population Membrane Permeable-Phenotype (%) [2, 6]: 3% and 1%
Population Mitochondria Different-Phenotype (%) [2, 6]: 2% and 0%
Population Mitotic Cells (%) [2, 6]: 58% and 50%
Population Normal (%) [2, 6]: 100%
Population Pyknosed Nuclei (%) [2, 6]: 8% and 6%
Population Tubulin-Different-Phenotype (%) [2, 6]: 11% and 3%
Total Cell Count [2, 6]: 199 and 203
Population Apoptotic (%) [2, 7]: 38% and 25%
Population Fragmented Nuclei (%) [2, 7]: 10%
Population Healthy Nuclei (%) [2, 7]: 77% and 85%
Population Hoechst High Intensity Objects (%) [2, 7]: 0%
Population Membrane Permeable-Phenotype (%) [2, 7]: 3% and 0%
Population Mitochondria Different-Phenotype (%) [2, 7]: 2% and 0%
Population Mitotic Cells (%) [2, 7]: 61% and 75%
Population Normal (%) [2, 7]: 100% and 99%
Population Pyknosed Nuclei (%) [2, 7]: 11% and 3%
Total Cell Count [2, 7]: 155 and 236
Population Apoptotic (%) [2, 8]: 62% and 56%
Population Fragmented Nuclei (%) [2, 8]: 7% and 15%
Population Healthy Nuclei (%) [2, 8]: 88% and 78%
Population Hoechst High Intensity Objects (%) [2, 8]: 0%
Population Membrane Permeable-Phenotype (%) [2, 8]: 1% and 2%
Population Mitochondria Different-Phenotype (%) [2, 8]: 0%
Population Mitotic Cells (%) [2, 8]: 37% and 43%
Population Normal (%) [2, 8]: 100%
Population Pyknosed Nuclei (%) [2, 8]: 3% and 6%
Population Tubulin-Different-Phenotype (%) [2, 8]: 5% and 1%
Total Cell Count [2, 8]: 213 and 238
Population Apoptotic (%) [2, 9]: 66% and 70%
Population Fragmented Nuclei (%) [2, 9]: 12% and 9%
Population Healthy Nuclei (%) [2, 9]: 82% and 86%
Population Hoechst High Intensity Objects (%) [2, 9]: 0%
Population Membrane Permeable-Phenotype (%) [2, 9]: 5% and 0%
Population Mitochondria Different-Phenotype (%) [2, 9]: 0%
Population Mitotic Cells (%) [2, 9]: 33% and 30%
Population Normal (%) [2, 9]: 99%
Population Pyknosed Nuclei (%) [2, 9]: 5% and 4%
Population Tubulin-Different-Phenotype (%) [2, 9]: 8% and 1%
Total Cell Count [2, 9]: 165 and 243
Population Apoptotic (%) [3, 4]: 42% and 53%
Population Fragmented Nuclei (%) [3, 4]: 2% and 1%
Population Healthy Nuclei (%) [3, 4]: 86% and 85%
Population Hoechst High Intensity Objects (%) [3, 4]: 4%
Population Membrane Permeable-Phenotype (%) [3, 4]: 1% and 2%
Population Mitochondria Different-Phenotype (%) [3, 4]: 14% and 16%
Population Mitotic Cells (%) [3, 4]: 57% and 46%
Population Normal (%) [3, 4]: 95%
Population Pyknosed Nuclei (%) [3, 4]: 10% and 13%
Population Tubulin-Different-Phenotype (%) [3, 4]: 43% and 47%
Total Cell Count [3, 4]: 709 and 572
Population Apoptotic (%) [3, 5]: 42% and 34%
Population Fragmented Nuclei (%) [3, 5]: 3%
Population Healthy Nuclei (%) [3, 5]: 84% and 83%
Population Hoechst High Intensity Objects (%) [3, 5]: 6% and 4%
Population Membrane Permeable-Phenotype (%) [3, 5]: 5% and 4%
Population Mitochondria Different-Phenotype (%) [3, 5]: 15% and 12%
Population Mitotic Cells (%) [3, 5]: 57% and 65%
Population Normal (%) [3, 5]: 93% and 95%
Population Pyknosed Nuclei (%) [3, 5]: 12% and 13%
Population Tubulin-Different-Phenotype (%) [3, 5]: 60% and 46%
Total Cell Count [3, 5]: 571 and 696
Population Apoptotic (%) [3, 6]: 25% and 34%
Population Fragmented Nuclei (%) [3, 6]: 3%
Population Healthy Nuclei (%) [3, 6]: 90% and 89%
Population Hoechst High Intensity Objects (%) [3, 6]: 8% and 6%
Population Membrane Permeable-Phenotype (%) [3, 6]: 2%
Population Mitochondria Different-Phenotype (%) [3, 6]: 4%
Population Mitotic Cells (%) [3, 6]: 74% and 65%
Population Normal (%) [3, 6]: 91% and 93%
Population Pyknosed Nuclei (%) [3, 6]: 5% and 6%
Population Tubulin-Different-Phenotype (%) [3, 6]: 28% and 29%
Total Cell Count [3, 6]: 1130 and 899
Population Apoptotic (%) [3, 7]: 36% and 29%
Population Fragmented Nuclei (%) [3, 7]: 4% and 6%
Population Healthy Nuclei (%) [3, 7]: 84% and 86%
Population Hoechst High Intensity Objects (%) [3, 7]: 6% and 4%
Population Membrane Permeable-Phenotype (%) [3, 7]: 4% and 3%
Population Mitochondria Different-Phenotype (%) [3, 7]: 9% and 4%
Population Mitotic Cells (%) [3, 7]: 63% and 70%
Population Normal (%) [3, 7]: 93% and 95%
Population Pyknosed Nuclei (%) [3, 7]: 11% and 6%
Population Tubulin-Different-Phenotype (%) [3, 7]: 50% and 27%
Total Cell Count [3, 7]: 700 and 1003
Population Apoptotic (%) [3, 8]: 8% and 15%
Population Fragmented Nuclei (%) [3, 8]: 12% and 9%
Population Healthy Nuclei (%) [3, 8]: 84% and 87%
Population Hoechst High Intensity Objects (%) [3, 8]: 9%
Population Membrane Permeable-Phenotype (%) [3, 8]: 4%
Population Mitochondria Different-Phenotype (%) [3, 8]: 0%
Population Mitotic Cells (%) [3, 8]: 91% and 84%
Population Normal (%) [3, 8]: 91% and 90%
Population Pyknosed Nuclei (%) [3, 8]: 3% and 2%
Population Tubulin-Different-Phenotype (%) [3, 8]: 11% and 16%
Total Cell Count [3, 8]: 2889 and 1933
Population Apoptotic (%) [3, 9]: 8% and 17%
Population Fragmented Nuclei (%) [3, 9]: 10% and 12%
Population Healthy Nuclei (%) [3, 9]: 82% and 84%
Population Hoechst High Intensity Objects (%) [3, 9]: 6% and 8%
Population Membrane Permeable-Phenotype (%) [3, 9]: 4% and 5%
Population Mitochondria Different-Phenotype (%) [3, 9]: 3% and 0%
Population Mitotic Cells (%) [3, 9]: 91% and 82%
Population Normal (%) [3, 9]: 93% and 91%
Population Pyknosed Nuclei (%) [3, 9]: 6% and 3%
Population Tubulin-Different-Phenotype (%) [3, 9]: 30% and 17%
Total Cell Count [3, 9]: 1120 and 2017
